# V-ATPase pH: regulators of yeast V-ATPase proton pumping, primary screen, pHLuorin cytosolic pH fluorescence; S. cerevisiae; response, % at 10 µM; 350,000 tested, 0.37% active; in the data active means response mostly above about 7.3%, no sharp cut-off; inactive means mostly below about 5.4%; further: actives read high
# NR2E3 ag-1: inhibitors of NR2E3-RetCOR corepressor binding, primary screen, NR2E3 agonist project, biochemical, TR-FRET, GST-NR2E3, biotin-RetCOR. Photoreceptor-specific nuclear receptor (Homo sapiens), Q9Y5X4. 1536-well. inhibition of corepressor binding, % at 4.78 µM. 320,000 tested, 0.12% active. AID 2300, 2010;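 active means percent inhibition above the cutoff of mean plus 3 SD of all tested compounds, set per screening campaign, cut at about 20% in these data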;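 further: 0% = DMSO wells and 100% = biotin wells as full block of FRET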
# Target sequence (Q9Y5X4 whole entry, looked up): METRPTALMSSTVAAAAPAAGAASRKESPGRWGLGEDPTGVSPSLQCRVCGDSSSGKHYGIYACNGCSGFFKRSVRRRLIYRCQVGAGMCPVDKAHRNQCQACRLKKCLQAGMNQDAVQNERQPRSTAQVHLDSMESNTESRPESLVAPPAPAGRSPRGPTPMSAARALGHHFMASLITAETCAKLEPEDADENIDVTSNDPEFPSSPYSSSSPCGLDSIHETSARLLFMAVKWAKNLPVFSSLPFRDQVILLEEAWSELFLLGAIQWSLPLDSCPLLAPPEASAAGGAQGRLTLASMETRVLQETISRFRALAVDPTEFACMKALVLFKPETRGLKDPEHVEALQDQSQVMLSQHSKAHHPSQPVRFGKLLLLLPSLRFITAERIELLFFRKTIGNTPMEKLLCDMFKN
#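 Material: NR2E3–RetCOR corepressor complex / Incubation: Compound–protein incubation for 5 h at 4 °C / Dosing: compound at 4.8 µM, single dose / Detection: time-resolved FRET / Benchmarks: high control biotin, low control 0.6% DMSO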
# HIV Env fusion: inhibitors of HIV-1 Env-driven cell-cell fusion, primary screen, HeLa-JRFL effector, CEM21 target cells, luciferase; inhibition, % at 12.3 µM; 360,000 tested, 1.1% active;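 active means mean replicate inhibition score of at least 50 and every replicate individually at or above 50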;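 further: 0% = plate neutral controls and 100% = maraviroc near 300 nM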
# FXN GAA850 act: FXN promoter activators, primary screen, cell-based, luciferase luminescence, HEK293 lucGAA850; 360,000 tested, 0.56% active; AID 540364, 2011; HEK293 lucGAA850 FXN promoter luciferase reporter, 24 h; percent of 10 µM SAHA response; activation, % at 6 µM;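 active means activation above the average of all compounds screened plus 3 SD, cutoff fixed separately per campaign, cut at about 7.5% in these data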;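 further: 0% = DMSO wells and 100% = 10 µM SAHA wells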
# NR2E3 ag-2: NR2E3 agonists in two-hybrid cells, primary screen, cell-based, luminescence, CHO-S, Gal4-NCOR/VP16-NR2E3; luciferase; Photoreceptor-specific nuclear receptor (Homo sapiens), Q9Y5X4; 360,000 tested, 0.35% active; inhibition of corepressor binding, % at 3.98 µM;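 active means inhibition above the mean of all tested compounds plus 3 SD, cut at about 70% in these data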;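 further: 0% = DMSO with NR2E3 transfected cells and 100% = cells lacking NR2E3 construct; higher means lower luciferase signal from less NR2E3 corepressor binding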
# GalR3 antag: GalR3 antagonists in HEK293 cells, primary screen, cell-based, fluorescence readout; Galanin receptor type 3 (Homo sapiens), O60755; HEK293 GalR3-CNG cAMP membrane potential fluorescence; galR3 body fused to GalR1 C-terminus; inhibition, % at 3 µM; 360,000 tested, 0.44% active; AID 651719, 2012;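 active means inhibition above the screen-wide average plus 3 SD, cut at about 13% in these data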;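 further: forskolin and galanin both at EC90 stimulate the cells; cAMP rise reported by CNG channel membrane potential dye signal; 0% = forskolin plus galanin with DMSO and 100% = forskolin alone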
# Numbers without * were called inactive; x = not tested or not shown; ! = not confirmed by another sample; [ ] = another dose, or the depositor's remark. Shown are actives, neighbours in structure and some others; about 2.2% of the full set was active somewhere.
SMILES,V-ATPase pH,NR2E3 ag-1,HIV Env fusion,FXN GAA850 act,NR2E3 ag-2,GalR3 antag
O=C(Cc1cccc2ccccc12)NCC(=O)N1CCN(CC(=O)Nc2ccc(F)cc2)CC1,x,x,65*,2,27,-5
CS(=O)(=O)Nc1ccc2c(c1)[C@H]1C[C@@H](CC(=O)NCCN3CCCCC3)O[C@@H](CO)[C@H]1O2,x,x,67*[16.7 µM],x,x,x
NC(=O)c1sc2nc3c(c(-c4ccco4)c2c1N)CCCC3,7,-1,57*,-3,-55,-2
C[C@@H]1CN([C@@H](C)CO)S(=O)(=O)c2ccc(C3=CCCC3)cc2O[C@@H]1CN(C)Cc1cccc(C(=O)O)c1,x,x,7[16.7 µM],x,x,x
C[C@@H]1CN([C@H](C)CO)S(=O)(=O)c2ccc(-c3ccccc3)cc2O[C@H]1CN(C)Cc1ccccc1,x,x,55*[16.7 µM],x,x,x
CCCCC(CC)CN=C(N)NC(N)=NCCCCCCN=C(N)NC(N)=NCC(CC)CCCC (stereo not drawn),84*,-1,x,-10,90*,x
CCC(=O)N(c1nnc(SCC(=O)c2ccc[nH]2)s1)C1CC1,18*,x,-25,0,-18,-3
COc1ccc(C(C(=O)NC2CCCC2)N(C(=O)c2ccoc2C)c2ccc(C)cc2)cc1 (stereo not drawn),3,6,90*,0,-60,-7
O=C1C(=Cc2ccco2)CCCC1=Cc1ccco1,1,x,-244,12*,-39,-4
O=[N+]([O-])c1cc(C(F)(F)F)ccc1NCCCCNS(=O)(=O)c1ccc2ccccc2c1,5,2,62*,2,-31,-3
Cc1ccc(C2=Nc3ccccc3N=C(c3ccco3)C2)c(O)c1,0,1,x,0,-32,2
O=C1C2C3C=CC(C3)C2C(=O)N1/N=C/c1cn(Cc2ccc(F)cc2)c2ccccc12 (stereo not drawn),0,-2,-5,1,-1,-2
O=[N+]([O-])c1cc([N+](=O)[O-])c(Oc2cccc(Cl)c2Cl)cc1NN1CCCCC1,-1,5,42,0,-20,-6
Cc1cc(OCC(O)CNC(C)c2ccccc2)ccc1C(C)C (stereo not drawn),-2,2,82*,5,8,-15
CC(C)(COC(=O)C(c1ccccc1)c1ccccc1)CN1CCOCC1,-5,x,80*,4,11,-6
CCC(=O)N(C)C[C@@H]1Oc2ncc(C#Cc3ccncc3)cc2C(=O)N([C@H](C)CO)C[C@H]1C,x,x,15[16.7 µM],x,x,x
Cc1ccc(NC(=O)c2cccc(S(=O)(=O)N3CCN(c4ccccc4)CC3)c2)nc1,-1,-4,57*,0,-10,-2
COCC(=O)Nc1ccc2c(c1)C(=O)N(C)[C@@H]1CC[C@@H](CC(=O)NCC3CC3)O[C@H]1CO2,x,x,-19[16.7 µM],x,x,x
COc1ccc(NC(=O)C2Cc3c(-c4ccccc4Oc4ccccc4)ccnc3O2)cn1 (stereo not drawn),x,x,25,0,0,-8
CC1CC(C)(C)Nc2ccc(OC(=O)c3ccco3)cc21 (stereo not drawn),3,1,x,5,23,-4
C[C@H](CO)N1C[C@H](C)[C@H](CN(C)Cc2cccc(F)c2)OCc2ccccc2-c2ccccc2C1=O,x,x,75*[16.7 µM],x,x,x
c1cnc2ccc(C(c3nnnn3C3CCCCC3)N3CCCCC3)cc2c1 (stereo not drawn),0,2,105*,6,-2,-8
Cc1ccc(-c2nc(CS(=O)(=O)CC(=O)N3CCc4ccccc4C3)c(C)o2)cc1,-6,3,24,1,36,-1
CC1(C)CC(N2CCCC2)=CC(=[N+]2CCCC2)C1,-1,-2,59*,-1,-5,0
CCn1ncc(C2=NOC(C(=O)Nc3ccc(C)cc3)C2)c1C (stereo not drawn),-4,1,42*,-1,3,-1
SMILES,V-ATPase pH,NR2E3 ag-1,HIV Env fusion,FXN GAA850 act,NR2E3 ag-2,GalR3 antag
CC(C)NC(=O)Nc1ccc2c(c1)C(=O)N([C@@H](C)CO)C[C@@H](C)[C@@H](CN(C)C(=O)Nc1ccc(C(F)(F)F)cc1)OCCCC[C@@H](C)O2,x,x,79*[16.7 µM],x,x,x
C[C@H](NC(=O)C[C@H]1C[C@H]2c3cc(NC(=O)c4cccnc4)ccc3O[C@H]2[C@H](CO)O1)c1ccccc1,x,x,-6[16.7 µM],x,x,x
COC(=O)N/N=C/c1cc(Br)ccc1O,1,-1,-8,-1,-37,0
CCC(C)NC(=O)C1CCCN(S(=O)(=O)c2ccc3c(c2)CC(C)N3C(C)=O)C1 (stereo not drawn),-4,4,59*,2,-11,4
C=CCn1c(SCC(=O)NCCC2=CCCCC2)nc2ccc(Cl)cc2c1=O,x,4,63*,1,3,-5
N#Cc1sc2nc3c(c(-c4ccco4)c2c1N)CCCC3,0,1,x,3,-10,4
COc1cccc(/C=N/Nc2ncnc(Cl)c2N)c1O,5,-3,55*,-2,-29,-5
C[C@@H]1CCCCO[C@@H](CN(C)C(=O)NC2CCCCC2)[C@H](C)CN([C@H](C)CO)C(=O)c2cc(NS(=O)(=O)c3ccc(F)cc3)ccc2O1,x,x,-17[16.7 µM],x,x,x
C[C@@H]1CN([C@H](C)CO)C(=O)c2cc(NC(=O)Cn3cnnn3)ccc2O[C@H]1CN(C)S(=O)(=O)c1ccccc1,x,x,4[16.7 µM],x,x,x
CCN(CC)S(=O)(=O)c1cccc(S(=O)(=O)c2cccc(S(=O)(=O)N(CC)CC)c2)c1,-1,1,79*,2,9,-7
COc1ccc(NC(=O)N(C)C[C@H]2OCCCC[C@H](C)Oc3ccc(NS(=O)(=O)c4ccc(Cl)cc4)cc3C(=O)N([C@H](C)CO)C[C@@H]2C)cc1,x,x,-22[16.7 µM],x,x,x
COc1ccc2c3c(n(C)c2c1)[C@@H](CO)N(C(=O)Cc1ccccn1)CC31CN(CC2CCOCC2)C1,x,x,-10[16.7 µM],x,x,x
C[C@@H]1CN([C@@H](C)CO)C(=O)c2cc(NS(=O)(=O)c3ccccc3)ccc2O[C@@H](C)CCCCO[C@@H]1CN(C)Cc1ccc(C(F)(F)F)cc1,x,x,-24[16.7 µM],x,x,x
C[C@H](CO)N1C[C@H](C)[C@H](CN(C)C(=O)Nc2ccc(F)cc2)OCCCC[C@H](C)Oc2ccc(NS(=O)(=O)c3ccccc3)cc2C1=O,x,x,-2[16.7 µM],x,x,x

# Screening results as filed in PubChem.
